TRPC4 inh = inhibitors of mouse TRPC4 channel, primary screen, Fluo4 calcium, HEK293 TRPC4beta/mu-opioid cells; DAMGO-evoked Fluo4 calcium flux; active compounds read low; 300,000 compounds, 0.39% hits; B-score at 10 µM; AID 2247, 2010; Short transient receptor potential channel 4 (Mus musculus), Q9QUQ5;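 active means B-score over 3 SD under the library average, no early fluorescence shift, positive overall ratio signal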
Target sequence (Q9QUQ5 whole entry, looked up): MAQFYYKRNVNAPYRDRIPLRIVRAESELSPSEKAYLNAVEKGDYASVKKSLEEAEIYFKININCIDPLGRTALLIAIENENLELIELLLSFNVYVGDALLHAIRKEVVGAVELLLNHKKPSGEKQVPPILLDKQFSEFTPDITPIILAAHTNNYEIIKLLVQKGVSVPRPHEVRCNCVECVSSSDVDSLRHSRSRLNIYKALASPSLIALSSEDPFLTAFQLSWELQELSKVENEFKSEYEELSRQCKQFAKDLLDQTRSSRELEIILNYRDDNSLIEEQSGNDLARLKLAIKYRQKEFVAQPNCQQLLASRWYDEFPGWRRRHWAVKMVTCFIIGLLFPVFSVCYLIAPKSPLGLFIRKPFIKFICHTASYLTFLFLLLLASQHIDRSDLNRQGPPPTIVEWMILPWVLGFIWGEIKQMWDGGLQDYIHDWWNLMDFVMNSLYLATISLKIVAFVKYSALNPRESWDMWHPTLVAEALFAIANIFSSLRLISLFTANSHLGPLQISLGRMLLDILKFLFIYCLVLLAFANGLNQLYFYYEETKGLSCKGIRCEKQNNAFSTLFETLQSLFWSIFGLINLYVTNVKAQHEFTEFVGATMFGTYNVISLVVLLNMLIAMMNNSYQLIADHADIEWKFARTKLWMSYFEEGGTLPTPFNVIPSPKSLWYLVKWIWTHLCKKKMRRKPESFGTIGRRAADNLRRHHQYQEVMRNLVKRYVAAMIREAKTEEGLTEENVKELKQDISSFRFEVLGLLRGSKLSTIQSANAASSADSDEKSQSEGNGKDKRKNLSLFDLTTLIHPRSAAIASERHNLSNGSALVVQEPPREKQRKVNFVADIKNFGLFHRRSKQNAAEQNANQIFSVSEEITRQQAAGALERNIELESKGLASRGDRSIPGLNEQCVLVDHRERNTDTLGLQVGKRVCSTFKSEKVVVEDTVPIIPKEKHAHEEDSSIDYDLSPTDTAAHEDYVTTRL
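Material: HEK293 cells with stable TRPC4beta plus mu-opioid receptor expression; probe or stimulus: DAMGO in two steps, submaximal then maximal; technique: Fluo4 calcium fluorescence by kinetic imaging, 5 s 1 Hz baseline; measure: integrated fluorescence ratio relative to baseline, converted to per-well B score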
TRPC6 act = mouse TRPC6 channel activators, primary screen, cell-based, HEK293, membrane potential dye; B-score at 10 µM; 310,000 compounds, 0.13% hits; Short transient receptor potential channel 6 (Mus musculus), Q61143; HEK293-TRPC6 membrane potential dye fluorescence; active compounds read high;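 active means B-score of the integrated fluorescence ratio above library mean plus 3 SD, and starting fluorescence ratio within library mean plus 5 SD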;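 further: higher score means more depolarization so channel activation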
TRPC4 act = activators of mouse TRPC4 channel, primary screen, Fluo4 calcium, HEK293 TRPC4beta/mu-opioid cells; Short transient receptor potential channel 4 (Mus musculus), Q9QUQ5; Fluo4 calcium fluorescence; active compounds read high; B-score at 10 µM; 310,000 compounds, 0.49% hits; AID 2237, 2010;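 active means B-score above 5 SD of library B-scores, and initial fluorescence ratio not above library mean plus 5 SD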;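 further: positive B-score marks a calcium rise read as TRPC4 activation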
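system = HEK293 cells stably co-expressing mouse TRPC4beta and mu-opioid receptor | schedule = Fluo4 dye loading 45 min at room temperature, 110 s recording | measure = B-scored integrated calcium fluorescence ratio | signal = Fluo4 calcium-sensitive dye fluorescence, kinetic, 1 Hz baseline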
TRPC6 inhibitor = mouse TRPC6 channel inhibitors, primary screen, cell-based, HEK293, membrane potential dye; B-score at 10 µM; ACh-evoked depolarization; active compounds read low; Short transient receptor potential channel 6 (Mus musculus), Q61143; 310,000 compounds, 1.1% hits;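 active means B-score under library mean minus 3 SD, initial fluorescence not abnormally high, positive integrated signal ratio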;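 further: B-score derived from integrated fluorescence ratio over the kinetic read; more negative B-score means stronger inhibition of depolarization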
TRPC4 potent = positive allosteric modulators of TRPC4, primary screen, cell-based, mouse TRPC4beta, HEK293 mu-opioid, Fluo-4 calcium; Short transient receptor potential channel 4 (Mus musculus), Q9QUQ5; DAMGO EC20, Fluo-4 Ca2+ flux; active compounds read high; B-score at 10 µM; 310,000 compounds, 0.42% hits; AID 2227, 2009;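 active means B-score of calcium response area above 5 SD of library B-scores, with initial fluorescence ratio within 5 SD of library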
HEK293 MPD ctr = parental HEK293 membrane potential modulation, confirmation, counter-screen for TRPC6 modulator project, cell-based | membrane potential dye fluorescence | AID 488924, 2010 | shares compounds with TRPC6 inhibitor | membrane potential signal change, % at 10 µM | 2,400 compounds, 51% hits;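 active means membrane potential signal moves up or down beyond 5 SD from buffer-only wells, on both duplicate plates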
HEK293 MPD ctr 2 = parental HEK293 nonspecific activity of TRPC6 modulators, second screen. inhibition, % at 10 µM. shares compounds with TRPC6 inhibitor. AID 488926. 2,400 compounds, 14% hits. membrane potential dye fluorescence; after compound, maximal acetylcholine stimulation;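 active means membrane potential signal drops by more than 5 SD from the mean control signal, in both duplicate plates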
TRPC4 ctr mod = TRPC4 modulation by TRPC6 hit compounds, confirmation, selectivity assay for TRPC6 modulator project, cell-based, HEK293 TRPC4/mu-opioid, membrane potential dye, mouse; percent change from control (negative = decrease, positive = increase), % at 10 µM; 2,400 compounds, 69% hits; shares compounds with TRPC6 inhibitor; membrane potential fluorescence;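 active means membrane potential signal moved up or down beyond 5 SD of buffer control wells, in both duplicate plates, actives on both sides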
TRPC4 ctr inh 2 = second check of whether TRPC6 modulators also affect mouse TRPC4. shares compounds with TRPC6 inhibitor. HEK293 TRPC4/mu-opioid, membrane potential dye fluorescence; stimulated with maximal-effect DAMGO. inhibition, % at 10 µM. 2,400 compounds, 55% hits. AID 488928;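 active means drop in membrane potential signal beyond 5 SD of the control wells in both duplicate plates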;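 further: TRPC4 counter screen for TRPC6 hits run under conditions tuned for TRPC6 not TRPC4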
TRPC6 block conf = mouse TRPC6 channel inhibitors, confirmation, HEK293 cells, membrane potential dye, duplicate; shares compounds with TRPC6 inhibitor; ACh-evoked depolarization; inhibition, % at 10 µM; 3,300 compounds, 43% hits;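 active means fluorescence ratio falls more than 5 SD below the full-stimulation control mean, in both duplicate runs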;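 further: integrated fluorescence ratio of peak minus minimum over baseline after agonist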
TRPC6 act confirm = mouse TRPC6 channel activators, confirmation, HEK293 cells, membrane potential dye, duplicate. activation, % at 10 µM. HEK293-TRPC6 membrane potential dye fluorescence, FDSS. AID 488961, 2010. 2,800 compounds, 11% hits. shares compounds with TRPC6 inhibitor;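 active means ratio signal rise beyond 5 SD above unstimulated control wells' mean, seen in both duplicate runs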
A number is an active result. Only some compounds are listed: those with a hit (about 2.3% of all), similar ones and a draw of the others.

`CN(C)C(CNc1ccc(S(C)(=O)=O)cc1[N+](=O)[O-])Cc1ccccc1` (stereo not drawn) gave TRPC4 inh inactive, TRPC6 act inactive, TRPC4 act inactive, TRPC6 inhibitor -5.1, TRPC4 potent inactive, HEK293 MPD ctr inactive, HEK293 MPD ctr 2 inactive, TRPC4 ctr mod inactive, TRPC4 ctr inh 2 32%, TRPC6 block conf inactive and TRPC6 act confirm inactive.
For CCOC(=O)c1ccc(Nc2sc(C(=O)c3cccc([N+](=O)[O-])c3)c(N)c2C#N)cc1 the results were TRPC4 inh inactive, TRPC6 act inactive, TRPC4 act inactive, TRPC6 inhibitor inactive and TRPC4 potent inactive.
CC(=O)c1ccc(OCCCN2CCCCC2)cc1 was read as TRPC4 inh inactive, TRPC6 act inactive, TRPC4 act inactive, TRPC6 inhibitor -5.14, TRPC4 potent inactive, HEK293 MPD ctr inactive, HEK293 MPD ctr 2 inactive, TRPC4 ctr mod inactive, TRPC4 ctr inh 2 inactive, TRPC6 block conf inactive and TRPC6 act confirm inactive.
Cc1ccn2cc(CCNC(=O)CC(C)(C)C)nc2c1 was read as TRPC4 inh inactive, TRPC6 act inactive, TRPC4 act inactive, TRPC6 inhibitor inactive and TRPC4 potent inactive.
For CC(C)c1ccc(-n2c(-c3ccccc3)c[n+]3c2CCc2ccccc2-3)cc1 the results were TRPC4 inh inactive, TRPC6 act inactive, TRPC4 act inactive, TRPC6 inhibitor inactive and TRPC4 potent inactive.
For CN(C)Cc1c(O)ccc2cc(-c3nc4ccccc4n3C)c(=O)oc12 the results were TRPC4 inh inactive, TRPC6 act inactive, TRPC4 act inactive, TRPC6 inhibitor -5, TRPC4 potent inactive, HEK293 MPD ctr 444%, HEK293 MPD ctr 2 inactive, TRPC4 ctr mod -24%, TRPC4 ctr inh 2 inactive, TRPC6 block conf inactive and TRPC6 act confirm inactive.
c1ccc2c(NCC3CCCO3)nc(N3CCCCC3)nc2c1 (stereo not drawn) was read as TRPC4 inh inactive, TRPC6 act inactive, TRPC4 act inactive, TRPC6 inhibitor inactive and TRPC4 potent inactive.
Screening CSC(=NC#N)N1CCN(c2ccc([N+](=O)[O-])cc2)CC1 returned TRPC4 inh inactive, TRPC6 act inactive, TRPC4 act inactive, TRPC6 inhibitor inactive and TRPC4 potent inactive.
`CCOc1cc(OCC)cc(C(=O)NCCCN2CCOCC2)c1` gave TRPC4 inh inactive, TRPC6 act inactive, TRPC4 act inactive, TRPC6 inhibitor inactive and TRPC4 potent inactive.
O=C(CN1CCN(Cc2ccccc2)CC1)Nc1ccc([N+](=O)[O-])cc1C(=O)Nc1ccccc1F was read as TRPC4 inh inactive, TRPC6 act inactive, TRPC4 act inactive, TRPC6 inhibitor -5.07, TRPC4 potent inactive, HEK293 MPD ctr inactive, HEK293 MPD ctr 2 inactive, TRPC4 ctr mod inactive, TRPC4 ctr inh 2 70.5%, TRPC6 block conf 38.5% and TRPC6 act confirm inactive.
For CCOC(=O)c1c(C)n(C)c2ccc(OC)c(NC(=O)CCN3CCC(Cc4ccccc4)CC3)c12 the results were TRPC4 inh inactive, TRPC6 act inactive, TRPC4 act inactive, TRPC6 inhibitor -5.2, TRPC4 potent inactive, HEK293 MPD ctr inactive, HEK293 MPD ctr 2 inactive, TRPC4 ctr mod inactive, TRPC4 ctr inh 2 70%, TRPC6 block conf 54% and TRPC6 act confirm inactive.
CC1CCN(S(=O)(=O)c2cnc(Cl)c(Br)c2)CC1 was read as TRPC4 inh inactive, TRPC6 act inactive, TRPC4 act inactive, TRPC6 inhibitor -5.3, TRPC4 potent inactive, HEK293 MPD ctr inactive, HEK293 MPD ctr 2 inactive, TRPC4 ctr mod inactive, TRPC4 ctr inh 2 inactive and TRPC6 block conf 68%.
Screening CN(C)CCCN(C(=O)c1ccc(S(=O)(=O)N2CCCCCC2)cc1)c1nc2c(F)cc(F)cc2s1 returned TRPC4 inh inactive, TRPC6 act inactive, TRPC4 act 157, TRPC6 inhibitor -5.2, TRPC4 potent inactive, HEK293 MPD ctr inactive, HEK293 MPD ctr 2 inactive, TRPC4 ctr mod 20%, TRPC4 ctr inh 2 103%, TRPC6 block conf inactive and TRPC6 act confirm inactive.
For Cc1cccc(OCCN2CCOCC2)c1C the results were TRPC4 inh inactive, TRPC6 act inactive, TRPC4 act inactive, TRPC6 inhibitor inactive and TRPC4 potent inactive.
`CN(C)CCCOc1ccc(C(C)(C)c2ccccc2)cc1` gave TRPC4 inh inactive, TRPC6 act inactive, TRPC4 act inactive, TRPC6 inhibitor inactive and TRPC4 potent inactive.
`C=CCn1c(SCC(=O)NCC)nc2sc3c(c2c1=O)CCC3` gave TRPC4 inh inactive, TRPC6 act inactive, TRPC4 act inactive, TRPC6 inhibitor inactive and TRPC4 potent inactive.
For O=C(COc1ccc(Br)cc1Br)NNC(=O)c1cccs1 the results were TRPC4 inh inactive, TRPC6 act inactive, TRPC4 act inactive, TRPC6 inhibitor inactive and TRPC4 potent inactive.
Screening COc1ccc([N+](=O)[O-])cc1N(CC(O)CN(CC(C)C)CC(C)C)S(=O)(=O)c1ccccc1 (stereo not drawn) returned TRPC4 inh inactive, TRPC6 act inactive, TRPC4 act inactive, TRPC6 inhibitor inactive and TRPC4 potent inactive.
CCOc1ccc(Nc2cc(C)nc3c(C)cccc23)cc1 was read as TRPC4 inh inactive, TRPC6 act inactive, TRPC4 act inactive, TRPC6 inhibitor -5.5, TRPC4 potent inactive, HEK293 MPD ctr -86%, HEK293 MPD ctr 2 inactive, TRPC4 ctr mod -22%, TRPC4 ctr inh 2 52%, TRPC6 block conf 43% and TRPC6 act confirm inactive.
